Screening data (PubChem BioAssay)
A selection: hits, their analogues and other compounds. The true share with any hit is near 1.9%.
IMP-1 inhibitor = IMP-1 metallo-beta-lactamase inhibitors, primary screen, biochemical, epi-absorbance readout, Pseudomonas aeruginosa enzyme | hit rate 0.45% among 290,000 | AID 1556, 2009 | inhibition, % at 5.6 µM | purified IMP-1, nitrocefin hydrolysis, epi-absorbance fluorescence | metallo-beta-lactamase IMP-1 (Pseudomonas aeruginosa);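 active = inhibition above the mean plus 3 SD of all compounds in the same screening run, cut at about 4.5% in these data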
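Test system: recombinant IMP-1 enzyme, purified / Medium: HEPES buffer pH 7.1 with ZnSO4 and Brij 35 / Doses: single dose, 5.6 µM / Times: 25 °C, 15 min preincubation, 25 min reaction / Detection: Epi-absorbance via hydrolysed-nitrocefin quenching of white-plate fluorescence, 480/530 nm, EDTA stop / Evaluation: percent inhibition from optical density relative to buffer-blank wells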
T cell HTS = modulators of CD8 T cell-vesicle binding, primary screen, mouse 2C CD8+ T cells, flow cytometry; response (vesicle binding), % at 7 µM; hit rate 0.068% among 330,000; 2C CD8+ T cell-vesicle binding; hits give low values;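 active = response, share of CD8 T cells binding vesicles, and their 90th percentile fluorescence all below set limits, cut at about 80% in these data, passing the limit was not always enough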;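 also: values below 100% mean blocked vesicle binding to the CD8+ T cells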
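System: murine 2C transgenic CD8+ T lymphocytes; also added: QL9-loaded Drosophila micro-vesicles; times: binding 1.5 h at 37 °C; measured by: flow cytometry, PE anti-B7-1 (FL2) versus Alexa647 anti-CD8 (FL8), PFA-fixed; control set: Peptide-free naked vesicles (low) and QL9 vesicles with 0.7% DMSO vehicle (high)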
Fh CTSL1 inh = Fasciola hepatica cathepsin L1 inhibitors, primary screen, counter-screen for PFM18AAP inhibitor project, biochemical, QFRET, fluorogenic peptide substrate. recombinant F. hepatica cathepsin L1, Z-Leu-Arg-MCA fluorescence. inhibition, % at 5.96 µM. hit rate 0.49% among 300,000;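 active = inhibition above the mean of all tested compounds plus 3 SD, set per screening campaign, cut at about 17% in these data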
VIM-2 inh = VIM-2 metallo-beta-lactamase inhibitors, primary screen, biochemical, epi-absorbance readout, Pseudomonas aeruginosa enzyme; purified VIM-2, nitrocefin hydrolysis, epi-absorbance fluorescence; hit rate 0.89% among 290,000; inhibition, % at 5.6 µM;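 active = inhibition above the mean of all tested compounds plus 3 SD, cutoff set per screening run, cut at about 7.5% in these data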;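 also: red hydrolysis product quenches plate fluorescence so inhibitors raise well fluorescence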
p-CIP stab down = p/CIP-EGFP fusion destabilizers, primary screen, fluorescence, F442A cells. Q05BA5. 16 h. decrease of EGFP signal, % at 10 µM. hit rate 0.01% among 290,000;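 active = EGFP signal decrease of at least 30% at 10 µM or well 3 SD below plate mean, unless failing retest; inactive = the rest, including hits failing retest or dose response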
UBC9 SUMO inh = inhibitors of in vitro SUMOylation cascade, primary screen, biochemical, HTRF, uHTS; hit rate 0.36% among 290,000; HTRF SUMOylation assay, SAE1/SAE2 + UBC9; SUMO-conjugating enzyme UBC9 (Homo sapiens), P63279; inhibition, % at 35 µM; AID 2006, 2009; in the data active = inhibition above about 50%, passing the limit was not always enough
Hits are given with their value; . = inactive; / = no result given.

SMILES | IMP-1 inhibitor | T cell HTS | Fh CTSL1 inh | VIM-2 inh | p-CIP stab down | UBC9 SUMO inh
Cc1cccc(/C=C2\Sc3ccc(C(=O)NCC4CCCO4)cc3N(C)C2=O)c1 (stereo not given) | . | . | . | . | . | .
CN1CCc2c(sc3nc(SCC(=O)N4CCOCC4)n(-c4ccc(Cl)cc4)c(=O)c23)C1 | . | . | . | . | . | .
Cc1c(CCC(=O)NCCCn2ccnc2)c(=O)oc2c(C)c3oc4c(c3cc12)CCCC4 | . | . | . | 9.6 | . | .
CN(CCCNC(=O)c1cc2c(=O)[nH]c3ccccc3c2n1C)Cc1ccccc1 | . | . | . | 8.1 | . | .
COc1cc(NC(=S)Nc2cccnc2)cc(OC)c1 | . | . | . | . | . | 71.7
Cc1ccc(C(=O)NC(C#N)=C(Cl)Cl)cc1 | . | / | / | . | . | .
C[C@@H]1CN(c2c(F)c(N)c3c(=O)c(C(=O)O)cn(C4CC4)c3c2F)C[C@H](C)N1 | . | / | / | 8.4 | . | .
CCc1ccccc1N1CC(C(=O)Nc2cc(C)on2)CC1=O (stereo not given) | . | . | . | . | . | .
O=C(O)c1ccccc1C(=O)NCCc1c(C(=O)O)[nH]c2ccc(Cl)cc12 | . | . | . | 10.1 | . | .
CN(C)C(=O)c1ccc(NC(=O)COC(=O)Cn2cc(C(F)(F)F)ccc2=O)cc1 | / | . | / | / | / | /
COC(=O)c1ccccc1NC(=O)c1ccc(-c2ccc(Br)cc2)o1 | . | . | . | . | . | .
COc1cccc(NC(=O)COc2ccc(C(=S)N3CCN(C)CC3)cc2OC)c1 | . | . | . | 8.3 | . | .
Cc1ccccc1NC(=O)COC(=O)CCc1c[nH]c2ccccc12 | / | . | / | / | / | /
CC(C)(C)N(Cc1ccccc1)C(=O)COC(=O)c1ccccc1SCC(=O)N1CCCC1 | / | . | . | / | / | /
Cc1cc(/C=C2\C(=O)NN(c3ccccc3)C2=O)c(C)n1-c1ccccc1O | . | . | . | . | . | 60
O=C(CSc1nccc(=O)[nH]1)N1N=C2/C(=C/c3ccco3)CCCC2C1c1ccco1 (stereo not given) | . | . | 17.2 | . | . | .
COC(=O)N=Nc1c(O)n(Cc2ccccc2)c2ccccc12 | . | . | . | . | . | .
CC1=NN(c2ccc(C)cc2)C(=O)/C1=C\c1ccc(Br)s1 | . | . | . | . | . | 76.1
CCOc1ccc(C(=O)Nc2ccc3c(c2)OCCO3)cc1 | . | . | . | . | . | .
COc1cc(CCNC(=O)c2ccccc2NC(=O)C2=C(C)OCCS2)cc(OC)c1OC | . | . | . | . | . | .
CCCSc1nc2sc3c(c2c(=O)[nH]1)CCN(Cc1ccccc1)C3 | . | . | . | . | . | .
C=CCn1c(O)c(N=O)c2cc(C)ccc21 | . | . | . | . | . | .
CCc1ccccc1NC(=O)CSc1nc(C)c(C)o1 | . | . | / | . | . | .
O=C(NCCCn1ccnc1)c1cc(-c2ccncc2)nc2ccccc12 | . | . | . | 11 | . | .
COc1ccc(CSc2nncn2N)cc1Br | . | . | 19 | . | . | .
SMILES | IMP-1 inhibitor | T cell HTS | Fh CTSL1 inh | VIM-2 inh | p-CIP stab down | UBC9 SUMO inh
CCOC(=O)C(=CNc1ccc(-c2ccco2)c(Cl)c1)C(=O)OCC | 6.4 | . | . | . | . | .
CCN(c1cccc(C)c1)S(=O)(=O)c1ccc2c3c(cccc13)C(=O)N2 | . | . | . | . | . | .
Cc1ccc(Cl)cc1Nc1nc(-c2sc(NC(=O)c3cccc(Cl)c3)nc2C)cs1 | . | . | . | . | . | .
Cc1ccc(S(=O)(=O)N(C)C)cc1NC(=S)N(C)C1CCN(C)CC1 | . | . | . | . | . | .
CCCCCC(=O)NC(=S)Nc1ccccc1C(=O)OC | . | . | . | . | . | .
O=C(NCCNC(=O)c1cccs1)c1ccco1 | . | . | 19 | . | . | .
Cc1ccc(C(=O)/C=C/c2ccc(-c3ccc(C)cc3)o2)cc1 | . | . | 28 | . | . | .
Cc1ccc(NC(=O)COC(=O)CNC(=O)C2CCCCC2)c(Br)c1 | . | . | 47.0 | . | . | .
Oc1ccc(-c2c(C3=CCCCC3)sc3ccccc23)cc1 | 5.1 | . | . | . | . | .
O=C(Nc1ccc(F)cc1)N1CCCCCC1 | . | . | . | . | . | .
Cc1cc(C)n(C(=O)Cc2cn3ccsc3n2)n1 | . | 72 | . | . | . | .
Cc1ccc2nc(-c3ccc(O)cc3)oc2c1 | . | . | . | . | . | .
O=C(c1cccc(Cl)c1)N1CCN(Cc2ccncc2)CC1 | . | / | / | . | 28.8 | .
COc1ccc(CCNC(=O)CS(=O)(=O)c2cn(CC(=O)N(C(C)C)C(C)C)c3ccccc23)cc1OC | . | . | 16.9 | . | . | .
COC(=O)c1ccccc1NC(=S)NC(=O)c1ccc(C)cc1 | . | . | . | . | . | .
CC(=O)N(/N=C1\Sc2ccccc2C1=O)c1ccccc1C | . | . | 87 | . | . | .
CCN(CC)S(=O)(=O)c1ccc2c(c1)N(CC(=O)N1CCCC1)C(=O)CO2 | . | . | . | . | . | .
Cc1cc(Cl)ccc1NC(=O)COC(=O)CCNS(=O)(=O)c1ccccc1 | / | 0.0 | / | / | / | /
Cc1nc(NCCc2ccc(S(N)(=O)=O)cc2)c2c3c(sc2n1)CCC3 | . | . | . | 7.9 | . | .
CN1c2ccccc2C(C)(C)C12C=Nc1c(ccc3ccccc13)O2 (stereo not given) | . | . | 21.3 | . | . | .
CCCCNC(=O)c1cnc2n(c1=O)CCS2 | . | 26 | . | . | . | .
CCn1c2ccccc2c2nnc(SCc3ccccc3)nc21 | . | . | . | . | . | .
C=CCS/C(N)=N\N=C\c1c(O)ccc2ccccc12 | . | . | 22 | . | . | .
Cc1ccc(N2C(=O)[C@@H]3[C@H](C2=O)C2c4ccccc4C=CN2[C@@H]3C(=O)c2ccco2)c(C)c1 (stereo not given in full) | . | . | 34.7 | . | . | .
N#Cc1ccc(CN2CCN(C(=O)c3cc(C4CC4)nn3-c3ccccc3)CC2)cc1 | / | . | / | / | / | /
CCOC(=O)C(=CNc1ccc(C(F)(F)F)cc1Cl)C(=O)OCC | . | . | . | . | . | .
